Laboratory results published in ChEMBL document CHEMBL3351672, “Saccharin derivatives as inhibitors of interferon-mediated inflammation” (J Med Chem, 2014).
Calls of active or inactive are those of the source. The calls are words filed in the database; no cut-off is given here.

Tests used:
RAW264.7 [1] = assay: Cytotoxicity against mouse RAW264.7 cells assessed as cell viability by WST1 assay; assay type: cell-based; details: read-out: LC50 (the source's name) (converted)
In short: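 RAW 264.7 mouse macrophages were stimulated with 20 ng/mL LPS and given a range of compound concentrations, alongside the nitric oxide inhibition assay. Cell viability was measured at each tested concentration. LC50 was taken as the concentration giving 50% cell viability.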

RAW264.7 [2] = assay: Antiinflammatory activity in mouse RAW264.7 cells assessed as inhibition of LPS-induced nitric oxide production; assay type: functional, cell-based
In short: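 RAW 264.7 cells stimulated with 20 ng/mL LPS plus a range of compound concentrations; nitric oxide output measured. Data normalized so LPS + solvent = 100% and untreated cells = 0% activation; IC50 fitted from dose–response, points averaged over nine replicates (SD).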

RAW264.7 [3] = assay: Inhibition of IFNgamma-induced iNOS mRNA expression in mouse RAW264.7 cells at 1 to 50 uM after 16 hrs by RT-PCR analysis; assay type: functional
RAW264.7 [4] = assay: Cytotoxicity against mouse RAW264.7 cells assessed as cell viability up to 100 uM by WST1 assay; assay type: cell-based
In short: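 Cell viability assay run on the compound-treated RAW 264.7 cultures at each tested concentration; LC50 taken as concentration giving 50% viability.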

[5] = biological target: T1, Nuclear factor NF-kappa-B complex (Homo sapiens) (UniProt Q00653+P19838+Q04206); assay: Inhibition of LPS-induced NFkappaB activation in human HEK293T cells at 0.5 to 1 uM after 18 to 24 hrs by secreted embryonic alkaline phosphatase reporter gene assay; assay type: cell-based; details: HEK-293T
T1 sequence (P19838 whole entry, looked up): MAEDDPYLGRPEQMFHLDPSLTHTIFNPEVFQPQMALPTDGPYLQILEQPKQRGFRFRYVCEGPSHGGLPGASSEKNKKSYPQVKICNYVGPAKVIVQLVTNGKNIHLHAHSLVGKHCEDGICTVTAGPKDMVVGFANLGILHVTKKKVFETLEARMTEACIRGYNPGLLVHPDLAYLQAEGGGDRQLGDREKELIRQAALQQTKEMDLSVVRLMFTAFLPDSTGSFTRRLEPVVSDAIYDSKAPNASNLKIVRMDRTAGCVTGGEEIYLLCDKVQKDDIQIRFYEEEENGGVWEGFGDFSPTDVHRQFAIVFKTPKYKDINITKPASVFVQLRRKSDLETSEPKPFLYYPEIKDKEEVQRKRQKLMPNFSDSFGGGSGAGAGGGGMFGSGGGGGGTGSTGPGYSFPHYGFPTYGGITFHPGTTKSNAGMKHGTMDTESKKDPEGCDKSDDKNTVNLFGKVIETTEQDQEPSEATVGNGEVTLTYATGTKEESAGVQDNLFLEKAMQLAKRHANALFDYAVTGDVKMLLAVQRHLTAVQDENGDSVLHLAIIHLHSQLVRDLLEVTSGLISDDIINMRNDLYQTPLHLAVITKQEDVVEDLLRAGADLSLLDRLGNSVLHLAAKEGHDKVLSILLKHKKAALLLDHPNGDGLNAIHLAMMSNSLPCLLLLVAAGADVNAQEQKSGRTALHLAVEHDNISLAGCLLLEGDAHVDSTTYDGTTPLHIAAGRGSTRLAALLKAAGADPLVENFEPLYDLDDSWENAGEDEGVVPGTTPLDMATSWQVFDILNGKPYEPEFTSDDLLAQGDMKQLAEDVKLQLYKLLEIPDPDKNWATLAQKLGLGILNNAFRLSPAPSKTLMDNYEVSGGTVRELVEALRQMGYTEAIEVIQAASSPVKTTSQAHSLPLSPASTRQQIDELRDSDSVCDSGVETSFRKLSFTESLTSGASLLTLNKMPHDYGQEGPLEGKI
T1 sequence (Q00653 whole entry, looked up): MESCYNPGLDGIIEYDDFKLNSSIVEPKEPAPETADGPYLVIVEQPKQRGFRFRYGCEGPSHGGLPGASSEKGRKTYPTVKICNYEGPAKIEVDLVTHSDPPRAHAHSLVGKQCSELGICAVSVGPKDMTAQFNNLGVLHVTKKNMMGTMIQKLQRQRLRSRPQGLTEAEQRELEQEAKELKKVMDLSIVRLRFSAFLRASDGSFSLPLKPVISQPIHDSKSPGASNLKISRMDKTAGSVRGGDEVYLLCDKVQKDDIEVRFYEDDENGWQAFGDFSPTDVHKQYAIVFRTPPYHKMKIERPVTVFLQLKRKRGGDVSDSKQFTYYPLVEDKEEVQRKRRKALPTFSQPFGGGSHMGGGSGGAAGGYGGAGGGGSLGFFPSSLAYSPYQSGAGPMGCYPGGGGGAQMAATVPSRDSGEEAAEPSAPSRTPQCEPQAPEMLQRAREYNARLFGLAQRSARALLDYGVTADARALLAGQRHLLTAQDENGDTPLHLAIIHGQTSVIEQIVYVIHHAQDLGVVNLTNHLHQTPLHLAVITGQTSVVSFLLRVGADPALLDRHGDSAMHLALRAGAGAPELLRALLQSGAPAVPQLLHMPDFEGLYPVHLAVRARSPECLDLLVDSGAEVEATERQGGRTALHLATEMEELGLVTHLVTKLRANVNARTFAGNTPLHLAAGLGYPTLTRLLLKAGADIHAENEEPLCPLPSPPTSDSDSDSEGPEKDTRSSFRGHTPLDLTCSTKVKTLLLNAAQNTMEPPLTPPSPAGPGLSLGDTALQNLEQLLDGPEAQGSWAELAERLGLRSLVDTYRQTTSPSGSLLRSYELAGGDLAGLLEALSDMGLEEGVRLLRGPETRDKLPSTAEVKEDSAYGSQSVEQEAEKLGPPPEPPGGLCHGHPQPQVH
T1 sequence (Q04206 whole entry, looked up): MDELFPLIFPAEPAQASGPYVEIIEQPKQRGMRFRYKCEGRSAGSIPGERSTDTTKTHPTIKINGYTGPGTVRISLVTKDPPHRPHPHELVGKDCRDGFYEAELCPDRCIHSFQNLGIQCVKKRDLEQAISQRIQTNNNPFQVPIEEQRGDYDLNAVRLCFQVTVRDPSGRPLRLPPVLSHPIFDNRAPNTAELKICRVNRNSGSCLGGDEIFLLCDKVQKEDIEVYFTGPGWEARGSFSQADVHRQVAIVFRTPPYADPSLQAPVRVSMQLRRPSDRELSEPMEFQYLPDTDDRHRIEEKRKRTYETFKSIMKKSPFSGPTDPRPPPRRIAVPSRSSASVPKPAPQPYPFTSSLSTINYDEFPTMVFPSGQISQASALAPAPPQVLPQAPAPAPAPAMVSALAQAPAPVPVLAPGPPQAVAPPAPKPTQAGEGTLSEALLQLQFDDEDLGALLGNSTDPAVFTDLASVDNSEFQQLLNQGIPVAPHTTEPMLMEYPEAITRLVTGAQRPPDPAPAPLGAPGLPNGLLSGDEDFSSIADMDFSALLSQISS
In short: (§1)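 NF-κB activation monitored by secreted embryonic alkaline phosphatase reporter in HEK 293T cells stimulated via TLR4 or TLR3; compound tested at concentrations […].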

[6] = Inhibition of JAK/STAT signaling pathway in LPS-induced mouse RAW264.7 cells assessed as change in Cebpb mRNA expression by RT-PCR analysis relative to control; assay type: cell-based
RAW264.7 [7] = assay: Antiinflammatory activity in mouse RAW264.7 cells assessed as inhibition of poly I:C-induced nitric oxide production; assay type: functional, cell-based
In short: (§2)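 RAW 264.7 cells stimulated with Pam2CSK4 (TLR2/6 ligand) or Poly I:C (TLR3 ligand) with varying compound concentrations; NO production read out. Normalized to agonist + solvent (100%) versus untreated (0%); IC50 from dose–response curves, nine replicates averaged, SD shown.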

[8] = Inhibition of JAK/STAT signaling pathway in LPS-induced mouse RAW264.7 cells assessed as change in NOS2 mRNA expression by RT-PCR analysis relative to control; assay type: cell-based
RAW264.7 [9] = assay: Inhibition of TNFalpha production in mouse RAW264.7 cells at 0.5 to 1 uM by ELISA; assay type: functional, cell-based
In short: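 TNF-α cytokine levels from compound-treated RAW 264.7 cells measured by commercial ELISA.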

[10] = biological target: T1, Nuclear factor NF-kappa-B complex (Homo sapiens); assay: Inhibition of poly I:C-induced NFkappaB activation in human HEK293T cells at 0.5 to 1 uM after 18 to 24 hrs by secreted embryonic alkaline phosphatase reporter gene assay; assay type: cell-based; details: HEK-293T; in short: as §1
RAW264.7 [11] = assay: Inhibition of LPS-induced iNOS protein expression in mouse RAW264.7 cells after 20 hrs by Western blot analysis; assay type: functional, cell-based
In short: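 RAW 264.7 cells treated with LPS and varying compound concentrations; iNOS protein detected by Western blot using a pan-NOS antibody.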

[12] = test system: RAW 264.7 cells (Mus musculus); assay: Antiinflammatory activity in mouse RAW264.7 cells assessed as inhibition of LPS-induced nitric oxide production
RAW264.7 [13] = assay: Inhibition of LPS-induced iNOS mRNA expression in mouse RAW264.7 cells at 10 to 100 uM after 20 hrs by RT-PCR analysis; assay type: functional
In short: (§3)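 RAW 264.7 cells incubated 20 h with 20 ng/mL LPS and varying compound concentrations; iNOS mRNA quantified by real-time PCR, ligand-induced cells set to fold change 1. Three biological replicates, each in technical duplicate; SD reported.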

[14] = biological target: T1, Nuclear factor NF-kappa-B complex (Homo sapiens); assay: Inhibition of TNFalpha-induced NFkappaB activation in human HEK293T cells at 0.5 to 1 uM after 18 to 24 hrs by secreted embryonic alkaline phosphatase reporter gene assay; assay type: cell-based; details: HEK-293T
RAW264.7 [15] = assay: Antiinflammatory activity in mouse RAW264.7 cells assessed as inhibition of pam2CSK4-induced nitric oxide production; assay type: functional, cell-based; in short: as §2
RAW264.7 [16] = assay: Inhibition of LPS-induced iNOS mRNA expression in mouse RAW264.7 cells after 20 hrs by RT-PCR analysis; assay type: functional, cell-based; in short: as §3
[17] = Inhibition of JAK/STAT signaling pathway in LPS-induced mouse RAW264.7 cells assessed as inhibition of IFNgamma-induced nitric oxide production; assay type: cell-based
In short: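 JAK/STAT1 signalling activated in RAW 264.7 cells with 5 ng/mL IFN-γ alongside varying compound concentrations; NO production measured. Values normalized with ligand + solvent as 100% and untreated cells as 0%; IC50 derived from dose–response.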

[18] = Inhibition of JAK/STAT signaling pathway in LPS-induced mouse RAW264.7 cells assessed as change in Gtp1 mRNA expression by RT-PCR analysis relative to control; assay type: cell-based

SMILES | CC50 (RAW264.7 [1]) [µM] | IC50 (RAW264.7 [2]) [µM] | other results
O=C(c1ccc(Cn2oc3ccccc3c2=O)cc1)N1CCCCC1 | 66.2 | 16.8 | –
CC(C)(C)OC(=O)N(Cc1ccco1)C(=O)c1ccc(Cn2oc3ccccc3c2=O)cc1 | > 100 | 6.69 | –
CC(=O)N(Cc1ccco1)C(=O)c1ccc(CN2C(=O)c3ccccc3S2(=O)=O)cc1 | > 100 | 42.6 | –
O=C(c1ccc(CN2C(=O)c3ccccc3C2=O)cc1)N1CCCCC1 | > 100 | > 100 | –
CNC(=O)c1ccc(CN2C(=O)c3ccccc3S2(=O)=O)cc1 | > 100 | 37.7 | –
CC(C)(C)OC(=O)c1ccc(CN2C(=O)c3ccccc3S2(=O)=O)cc1 | > 100 | 10.6 | –
O=C(NCc1ccco1)c1ccc(CN2C(=O)c3ccccc3C2=O)cc1 | > 100 | 56 | –
CN(Cc1ccco1)C(=O)c1ccc(CN2C(=O)c3ccccc3S2(=O)=O)cc1 | > 100 | 79.6 | –
O=C(c1ccc(Cn2c(=O)c3ccccc3[s+]2[O-])cc1)N1CCCCC1 (centres undefined) | > 100 | 49 | –
CC(C)(C)OC(=O)N(Cc1ccco1)C(=O)c1ccc(Cn2c(=O)c3ccccc3[s+]2[O-])cc1 (centres undefined) | 87.3 | 68 | –
O=C(NCc1ccco1)c1ccc(CN2C(=O)c3ccccc3S2(=O)=O)cc1 | > 100 | 24.3 | –
O=C(c1ccc(CN2Cc3ccccc3S2(=O)=O)cc1)N1CCCCC1 | > 100 | 44.3 | –
O=C(NCCc1ccco1)c1ccc(CN2C(=O)c3ccccc3S2(=O)=O)cc1 | > 100 | 76.6 | –
CC(C)(C)OC(=O)N(Cc1ccco1)C(=O)c1ccc(Cn2sc3ccccc3c2=O)cc1 | > 100 | 68 | inhibition (INH) (RAW264.7 [3]): 50%
CC(C)(C)OC(=O)NC(=O)c1ccc(CN2C(=O)c3ccccc3S2(=O)=O)cc1 | > 100 | 64.7 | –
CN(C(=O)OC(C)(C)C)C(=O)c1ccc(CN2C(=O)c3ccccc3S2(=O)=O)cc1 | > 100 | 42 | –
COC(=O)N(Cc1ccco1)C(=O)c1ccc(CN2C(=O)c3ccccc3S2(=O)=O)cc1 | > 100 | 76 | –
CC(C)(C)OC(=O)N(C(=O)OC(C)(C)C)C(=O)c1ccc(CN2C(=O)c3ccccc3S2(=O)=O)cc1 | > 100 | 33.4 | –

SMILES | CC50 (RAW264.7 [1]) [µM] | IC50 (RAW264.7 [2]) [µM] | other results
O=C(c1ccc(CN2C(=O)c3ccccc3S2(=O)=O)cc1)N1CCCCC1 | 69.2 | 50.6 | –
CC(C)(C)OC(=O)N(Cc1ccco1)C(=O)c1ccc(CN2Cc3ccccc3S2(=O)=O)cc1 | > 100 | 10.6 | –
O=C(NCc1ccco1)c1ccc(CN2Cc3ccccc3S2(=O)=O)cc1 | > 100 | 68.4 | –
O=C(NCc1ccco1)c1ccc(Cn2c(=O)c3ccccc3[s+]2[O-])cc1 (centres undefined) | > 100 | 23.3 | –
CC1=C(c2ccc3ccccc3c2)S(=O)(=O)N(Cc2ccc(C(=O)N3CCCCC3)cc2)C1=O | 47.9 | 9.61 | –
O=C(O)c1ccc(CN2C(=O)c3ccccc3S2(=O)=O)cc1 | > 100 | 74.7 | –
O=C(c1ccc(Cn2sc3ccccc3c2=O)cc1)N1CCCCC1 | 70.3 | 5.38 | –
CC(C)(C)OC(=O)N(CCc1ccco1)C(=O)c1ccc(CN2C(=O)c3ccccc3S2(=O)=O)cc1 | > 100 | 48.6 | –
O=C(NCc1ccco1)c1ccc(Cn2sc3ccccc3c2=O)cc1 | > 100 | 19.8 | –
CC(C)(C)OC(=O)N(Cc1ccco1)C(=O)c1ccc(CN2Cc3ccccc3C2=O)cc1 | 95.2 | 51.8 | –
CC(C)(C)OC(=O)N(Cc1ccco1)C(=O)c1ccc(CN2C(=O)c3ccccc3S2(=O)=O)cc1 | > 100 | 2.61 | inhibition (INH) (RAW264.7 [3]): >70%; Activity (RAW264.7 [4]): Non-toxic; inhibition [5]: inactive; Activity [6]: Active; IC50 (RAW264.7 [7]): 10.9 µM; inhibition (RAW264.7 [7]): Dose-dependent effect; Activity [8]: Active; inhibition (RAW264.7 [9]): inactive; inhibition [10]: inactive; inhibition (RAW264.7 [11]): Dose-dependent effect; inhibition (RAW264.7 [2]): Dose-dependent effect; IC50 [12]: 9.61 µM; inhibition (INH) (RAW264.7 [13]): <=67%; inhibition [14]: inactive; IC50 (RAW264.7 [15]): 1.69 µM; inhibition (RAW264.7 [15]): Dose-dependent effect; inhibition (RAW264.7 [16]): Dose-dependent effect; IC50 [17]: 7.88 µM; inhibition [17]: Dose-dependent effect; Activity [18]: Active
CC(C)(C)OC(=O)N(Cc1ccco1)C(=O)c1ccc(CN2C(=O)c3ccccc3C2=O)cc1 | > 100 | 3.45 | –
O=C(c1ccc(CN2Cc3ccccc3C2=O)cc1)N1CCCCC1 | > 100 | 21.9 | –
O=C(NCc1ccco1)c1ccc(Cn2oc3ccccc3c2=O)cc1 | > 100 | 49.3 | –
O=C(NCc1ccco1)c1ccc(CN2Cc3ccccc3C2=O)cc1 | > 100 | 49.7 | –
NC(=O)c1ccc(CN2C(=O)c3ccccc3S2(=O)=O)cc1 | > 100 | 50.6 | inhibition (INH) (RAW264.7 [3]): 50%
CC1=C(c2ccc(C)c(C)c2)S(=O)(=O)N(Cc2ccc(C(=O)N3CCCCC3)cc2)C1=O | > 100 | 16.5 | –
CC1=C(c2cc[n+]([O-])cc2)S(=O)(=O)N(Cc2ccc(C(=O)N3CCCCC3)cc2)C1=O | > 100 | 79.4 | –
